# Reference: ChEMBL document CHEMBL1131769, “Orally bioavailable nonpeptide vitronectin receptor antagonists with efficacy in an osteoporosis model” (Bioorg Med Chem Lett, 1999)
# Assays:
# Integrin alpha-V/beta-5 = Integrin alpha-V/beta-5 (Homo sapiens, UniProt P06756+P18084); assay: Binding affinity for integrin alpha V beta 5 receptor; assay type: protein-complex assay
# [1] = biological target: Integrin alpha-IIb/beta-3 (Homo sapiens, UniProt P05106+P08514); assay: Binding affinity for alpha IIb beta3 integrin; assay type: protein-complex assay
# Sequence of Integrin alpha-IIb/beta-3 (P05106 27-788 limits assumed): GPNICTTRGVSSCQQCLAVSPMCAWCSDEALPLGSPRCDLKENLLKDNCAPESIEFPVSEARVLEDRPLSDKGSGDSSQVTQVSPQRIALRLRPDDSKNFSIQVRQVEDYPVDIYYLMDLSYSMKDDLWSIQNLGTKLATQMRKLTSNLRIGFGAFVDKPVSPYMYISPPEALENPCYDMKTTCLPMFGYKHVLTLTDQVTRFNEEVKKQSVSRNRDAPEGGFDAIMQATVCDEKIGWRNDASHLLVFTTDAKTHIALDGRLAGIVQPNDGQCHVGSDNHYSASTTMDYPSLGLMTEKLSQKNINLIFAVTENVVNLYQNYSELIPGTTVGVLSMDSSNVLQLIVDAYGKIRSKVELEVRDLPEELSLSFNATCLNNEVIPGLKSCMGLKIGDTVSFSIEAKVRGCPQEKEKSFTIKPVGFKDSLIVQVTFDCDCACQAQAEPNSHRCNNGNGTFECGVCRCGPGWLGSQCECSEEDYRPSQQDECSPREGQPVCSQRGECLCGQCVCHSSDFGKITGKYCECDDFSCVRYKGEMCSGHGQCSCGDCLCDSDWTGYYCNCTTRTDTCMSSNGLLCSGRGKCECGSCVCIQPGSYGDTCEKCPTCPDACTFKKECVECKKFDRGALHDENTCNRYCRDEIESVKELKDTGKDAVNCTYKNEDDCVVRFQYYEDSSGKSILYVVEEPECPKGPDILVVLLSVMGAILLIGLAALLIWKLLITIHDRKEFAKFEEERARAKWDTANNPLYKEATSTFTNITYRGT
# Sequence of Integrin alpha-IIb/beta-3 (P08514 32-887 limits assumed): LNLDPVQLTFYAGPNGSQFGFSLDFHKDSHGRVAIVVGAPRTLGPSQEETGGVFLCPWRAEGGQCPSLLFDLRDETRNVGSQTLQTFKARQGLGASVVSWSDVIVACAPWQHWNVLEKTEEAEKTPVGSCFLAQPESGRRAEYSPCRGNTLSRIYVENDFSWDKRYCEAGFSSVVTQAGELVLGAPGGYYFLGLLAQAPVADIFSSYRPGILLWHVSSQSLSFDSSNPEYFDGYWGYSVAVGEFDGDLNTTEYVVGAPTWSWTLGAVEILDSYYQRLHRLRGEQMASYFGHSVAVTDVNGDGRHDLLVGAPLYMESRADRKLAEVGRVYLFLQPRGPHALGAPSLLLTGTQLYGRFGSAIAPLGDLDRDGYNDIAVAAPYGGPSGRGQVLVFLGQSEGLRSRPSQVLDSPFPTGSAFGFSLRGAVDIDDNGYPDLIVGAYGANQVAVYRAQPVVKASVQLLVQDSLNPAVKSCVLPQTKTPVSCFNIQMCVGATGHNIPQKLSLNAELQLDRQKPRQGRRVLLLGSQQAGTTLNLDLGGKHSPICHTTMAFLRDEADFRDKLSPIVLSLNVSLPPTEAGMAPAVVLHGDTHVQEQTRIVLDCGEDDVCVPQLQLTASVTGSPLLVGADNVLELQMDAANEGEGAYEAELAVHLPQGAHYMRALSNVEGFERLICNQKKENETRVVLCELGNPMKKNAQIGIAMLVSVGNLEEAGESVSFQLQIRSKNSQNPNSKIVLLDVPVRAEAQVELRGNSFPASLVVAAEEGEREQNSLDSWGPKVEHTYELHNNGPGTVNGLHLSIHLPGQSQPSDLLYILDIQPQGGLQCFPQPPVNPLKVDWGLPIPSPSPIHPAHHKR
# Sequence of Integrin alpha-IIb/beta-3 (P08514 891-1039 limits assumed): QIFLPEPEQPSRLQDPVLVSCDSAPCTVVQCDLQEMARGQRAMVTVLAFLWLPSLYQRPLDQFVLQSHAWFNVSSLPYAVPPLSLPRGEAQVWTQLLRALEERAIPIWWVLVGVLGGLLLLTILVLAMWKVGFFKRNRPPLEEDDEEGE
# Method in brief: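 Competitive binding to human αIIbβ3, with 3H-SK&F 107260 as the displaced ligand. Ki is the mean of two to three separate experiments.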
# [2] = biological target: Integrin alpha-5/beta-1 (Homo sapiens); assay: Binding affinity for alpha 5 beta 1 receptor
# [3] = Oral bioavailability in rat; assay type: ADME, organism-based; conditions: in vivo
# Method in brief: (§1)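 Rat pharmacokinetics from plasma concentration–time data in two to three separate animals, by non-compartmental analysis. Oral bioavailability was taken from dose-normalized i.v. and p.o. AUC values.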
# Rattus norvegicus = assay: In vivo inhibitory activity against bone resorption of calcium response determined in thyroidparathyroidectomized rat model at 2.53 mg/kg/hr after 6 hr; assay type: functional
# Method in brief: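 Thyroparathyroidectomized rats received compound by continuous i.v. infusion at 2.53 mg/kg/hr. Inhibition of the calcemic response was read after 6 hr.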
# Homo sapiens [4] = species on record: Homo sapiens; assay: In vitro inhibitory activity against human platelet aggregation; assay type: functional
# Method in brief: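 Inhibition of ADP-induced aggregation in human platelet-rich plasma.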
# [5] = Half-life was determined; assay type: ADME, organism-based; conditions: rat, in vivo; method in brief: as §1
# [6] = Plasma clearance of the compound; assay type: ADME, organism-based; conditions: rat; method in brief: as §1
# Integrin alpha-V/beta-3 [7] = biological target: T1, Integrin alpha-V/beta-3 (Homo sapiens, UniProt P05106+P06756); assay: Inhibition of HEK 293 cell adhesion to vitronectin by alpha V beta 3; assay type: cell-based, HEK293
# T1 sequence (P05106 27-788 limits assumed): as the sequence (P05106 27-788 limits assumed) above
# T1 sequence (P06756 31-889 limits assumed): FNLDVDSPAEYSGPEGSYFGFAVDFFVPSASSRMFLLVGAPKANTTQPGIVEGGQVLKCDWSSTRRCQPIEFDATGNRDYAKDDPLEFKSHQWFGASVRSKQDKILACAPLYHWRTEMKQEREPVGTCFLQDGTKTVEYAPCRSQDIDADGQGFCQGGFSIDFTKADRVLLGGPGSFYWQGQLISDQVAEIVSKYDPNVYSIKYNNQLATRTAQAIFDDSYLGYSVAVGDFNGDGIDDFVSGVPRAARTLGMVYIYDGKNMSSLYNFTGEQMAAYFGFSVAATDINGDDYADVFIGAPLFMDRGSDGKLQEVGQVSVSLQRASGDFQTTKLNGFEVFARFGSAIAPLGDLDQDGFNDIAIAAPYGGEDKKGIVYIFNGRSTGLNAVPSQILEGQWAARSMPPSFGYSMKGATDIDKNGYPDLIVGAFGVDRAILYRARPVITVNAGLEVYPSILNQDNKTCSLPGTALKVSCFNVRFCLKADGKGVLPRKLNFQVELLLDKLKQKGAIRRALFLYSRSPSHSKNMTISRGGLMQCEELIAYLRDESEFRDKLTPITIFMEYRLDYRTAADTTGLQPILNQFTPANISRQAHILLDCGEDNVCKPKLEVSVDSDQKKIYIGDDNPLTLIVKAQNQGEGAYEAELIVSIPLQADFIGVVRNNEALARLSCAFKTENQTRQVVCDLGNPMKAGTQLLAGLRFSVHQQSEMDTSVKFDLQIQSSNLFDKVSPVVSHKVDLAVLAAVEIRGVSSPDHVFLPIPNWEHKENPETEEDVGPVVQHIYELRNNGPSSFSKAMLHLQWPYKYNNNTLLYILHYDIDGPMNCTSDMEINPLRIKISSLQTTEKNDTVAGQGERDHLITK
# T1 sequence (P06756 891-1048 limits assumed): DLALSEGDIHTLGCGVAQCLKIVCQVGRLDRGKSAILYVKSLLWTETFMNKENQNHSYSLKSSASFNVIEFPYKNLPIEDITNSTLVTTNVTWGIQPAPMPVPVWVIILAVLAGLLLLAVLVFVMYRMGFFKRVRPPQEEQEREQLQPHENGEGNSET
# Method in brief: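 Cell-based αvβ3 affinity. HEK 293 cells transfected with human αvβ3 were tested for inhibition of adhesion of purified human vitronectin. IC50 is the mean of two experiments run in triplicate with an internal standard.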
# Integrin alpha-V/beta-3 [8] = biological target: T1, Integrin alpha-V/beta-3; assay: Binding affinity for non-peptide Vitronectin receptor (alpha V beta 3); assay type: protein-complex assay
# Method in brief: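 Competitive binding to human αvβ3, with 3H-SK&F 107260 as the displaced radioligand. Ki is the mean of two to three separate experiments.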
# Homo sapiens [9] = species on record: Homo sapiens; assay: In vitro inhibitory activity determined by human osteoclast resorption assay; assay type: functional
# Sequence of Integrin alpha-V/beta-5 (P06756 31-889 limits assumed): as the sequence (P06756 31-889 limits assumed) above
# Sequence of Integrin alpha-V/beta-5 (P06756 891-1048 limits assumed): as the sequence (P06756 891-1048 limits assumed) above
# Sequence of Integrin alpha-V/beta-5 (P18084 24-799 limits assumed): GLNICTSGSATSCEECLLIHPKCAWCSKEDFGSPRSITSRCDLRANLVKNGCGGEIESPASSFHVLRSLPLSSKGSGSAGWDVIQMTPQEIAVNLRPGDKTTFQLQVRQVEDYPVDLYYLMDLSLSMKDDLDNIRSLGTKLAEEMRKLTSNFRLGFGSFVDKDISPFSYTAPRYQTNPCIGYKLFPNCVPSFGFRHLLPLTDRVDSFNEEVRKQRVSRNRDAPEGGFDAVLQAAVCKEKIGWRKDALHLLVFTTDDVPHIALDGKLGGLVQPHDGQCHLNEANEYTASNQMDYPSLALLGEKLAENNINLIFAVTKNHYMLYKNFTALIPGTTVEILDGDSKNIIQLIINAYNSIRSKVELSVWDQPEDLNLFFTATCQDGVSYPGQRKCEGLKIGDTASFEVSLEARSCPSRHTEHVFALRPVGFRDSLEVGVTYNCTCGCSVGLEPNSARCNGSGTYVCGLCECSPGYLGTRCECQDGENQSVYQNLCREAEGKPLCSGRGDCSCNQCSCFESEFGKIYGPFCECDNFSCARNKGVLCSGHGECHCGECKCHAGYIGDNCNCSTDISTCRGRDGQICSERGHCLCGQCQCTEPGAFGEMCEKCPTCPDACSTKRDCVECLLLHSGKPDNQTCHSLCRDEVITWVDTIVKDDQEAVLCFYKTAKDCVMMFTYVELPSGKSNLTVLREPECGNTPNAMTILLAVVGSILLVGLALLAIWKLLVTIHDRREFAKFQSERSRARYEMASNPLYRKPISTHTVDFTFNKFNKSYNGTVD
Ki (Integrin alpha-V/beta-5),Ki [1],Ki [2],bioavailability [3],IC50 (Homo sapiens [4]),half-life [5],clearance [6],IC50 (Integrin alpha-V/beta-3 [7]),Ki (Integrin alpha-V/beta-3 [8]),IC50 (Homo sapiens [9]),SMILES,inhibition in vivo at 2.53 mg/kg/hr (Rattus norvegicus)
1.3 nM,9000 nM,18000 nM,100%,> 200000 nM,3.02 h,3 mL/min/kg,60 nM,4 nM,48 nM,O=C(O)C[C@@H]1Cc2ccc(OCCCNc3ccccn3)cc2Cc2ccccc21,85%
–,> 50000 nM,–,–,–,–,–,1800 nM,23 nM,–,CN(Cc1nc2ccccc2[nH]1)C(=O)c1ccc2c(c1)Cc1ccccc1C(CC(=O)O)C2 (stereo not given),–
–,30000 nM,–,–,–,–,–,65 nM,8 nM,–,O=C(O)CC1Cc2ccc(OCCCNc3ccccn3)cc2Cc2ccccc21 (stereo not given),–
–,–,–,3%,–,0.15 h,–,–,–,–,CN(Cc1nc2ccccc2[nH]1)C(=O)c1ccc2c(c1)CN(C)C(=O)[C@H](CC(=O)O)N2,–
–,–,–,–,–,–,–,–,550 nM,–,O=C(O)C[C@H]1Cc2ccc(OCCCNc3ccccn3)cc2Cc2ccccc21,–
